Most compounds without a hit are left out; they make up all but 3.7% or so of the library.
aDG glyco up – activators of alpha-DG glycosylation, primary screen, uHTS, Pro5-aDG cells, AlphaScreen; 360,000 tested, 0.22% active; activation, % at 10 µM; alpha-DG glycosylation AlphaScreen (IIH6); 0% Pro5, 100% B10-LARGE cell signal; AID 624168, 2012;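 active means activation of at least 8% versus controls, or a plate z-score of at least 8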;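 further: Pro5 are CHO cells carrying HIG-tagged alpha-DG that lacks glycosylation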
NR3A LBD binder – binders of NR3A ligand-binding domain, primary screen, biophysical, differential scanning fluorimetry, uHTS; Glutamate receptor ionotropic, NMDA 3A (GRIN3A) ligand-binding domain; NR3A LBD differential scanning fluorimetry, Tm shift; 0% = protein alone, 100% = glycine-bound protein; Tm shift relative to glycine control, % at 25 µM; 340,000 tested, 2.5% active;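 active means melting temperature shift of at least 10% of the positive control shift, at one fixed dose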
proCasp3 act – activators of human procaspase-3 D3A mutant, primary screen, biochemical, absorbance, PC-3 D3A mutant, single concentration; Caspase-3 (Homo sapiens), P42574; recombinant procaspase-3 D3A, Ac-DEVD-pNA absorbance 405 nm; activation, % at 8.5 µM; 330,000 tested, 0.11% active; AID 463141, 2010;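 active means activation above the mean of all tested compounds plus 3 SD, cut at about 21% in these data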;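 further: 0% = DMSO alone and 100% = DMSO wells spiked with extra 5 µM PC-3 D3A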
Target sequence (P42574 whole entry D9A/D28A/D175A): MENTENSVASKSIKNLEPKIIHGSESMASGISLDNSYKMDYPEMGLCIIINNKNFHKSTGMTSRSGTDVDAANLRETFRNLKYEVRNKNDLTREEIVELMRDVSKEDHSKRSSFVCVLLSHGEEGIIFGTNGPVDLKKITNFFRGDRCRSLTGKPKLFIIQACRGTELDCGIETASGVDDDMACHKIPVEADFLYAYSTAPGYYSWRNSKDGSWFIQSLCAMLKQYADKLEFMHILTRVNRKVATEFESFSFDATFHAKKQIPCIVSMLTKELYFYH
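Assay system: Autoprocessing-dead procaspase-3 D3A mutant enzyme; also added: Ac-DEVD-pNA; doses: one concentration, 8.5 µM nominal, 0.8% DMSO; times: 1 h compound preincubation, 2 h substrate hydrolysis at 25 °C; technique: 405 nm absorbance of p-nitroaniline, reads at 0 and 120 min; measure: % activation between DMSO and enzyme-spiked controls; repeats: single replicate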
proCasp7 act – procaspase-7 activators, primary screen, counter-screen for procaspase-3 activator project, biochemical, absorbance, HTS, human. activation, % at 8.5 µM. AID 463210, 2010. Caspase-7 (Homo sapiens), P55210. 330,000 tested, 0.093% active. recombinant procaspase-7, Ac-DEVD-pNA absorbance 405 nm; D23A/D198A/D206A triple mutant, cannot self-cleave; scale: DMSO 0, 5 µM enzyme 100;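 active means percent activation above the screen-wide mean plus 3 SD, cut at about 25% in these data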
Target sequence (P55210 whole entry D23A/D198A/D206A): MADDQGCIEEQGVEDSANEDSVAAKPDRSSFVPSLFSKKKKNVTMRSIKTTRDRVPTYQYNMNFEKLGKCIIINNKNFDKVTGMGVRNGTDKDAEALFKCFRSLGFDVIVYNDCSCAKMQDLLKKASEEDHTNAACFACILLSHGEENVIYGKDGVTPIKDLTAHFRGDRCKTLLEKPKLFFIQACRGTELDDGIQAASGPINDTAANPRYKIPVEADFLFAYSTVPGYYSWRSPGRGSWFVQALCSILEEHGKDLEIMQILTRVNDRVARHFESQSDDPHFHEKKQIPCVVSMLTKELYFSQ
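Material: Procaspase-7 triple mutant (PC-7 D3A) | Quantity: 2 µM procaspase-7 mutant as dispensed | Reagent: DEVD-pNA substrate | Times: 1 h preincubation, 2 h reaction | Technique: 405 nm absorbance of p-nitroaniline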
MPTP inh – mitochondrial permeability transition pore inhibitors, primary screen, biochemical, isolated mouse mitochondria, absorbance; AID 602449, 2012; Ca2+ swelling absorbance, 30 min; 360,000 tested, 1.4% active; inhibition, % at 10 µM;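 active means inhibition of 50% or more, scaled per plate between neutral and stimulator controls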;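 further: 0% = DMSO wells given calcium and 100% = 1 mM EGTA wells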
* hit, by the source's call.

`COc1ccc(C2Nc3cccc(O)c3C(=O)N2Cc2ccccc2)cc1COc1ccc(NC(C)=O)cc1` (configuration not stated) gave aDG glyco up 0 and MPTP inh 0.
`O=C(CO/N=C/c1cccc([N+](=O)[O-])c1)Nc1ccc2ccccc2c1` gave aDG glyco up 0, NR3A LBD binder 13*, proCasp3 act -8, proCasp7 act 12 and MPTP inh 0.
Screening Clc1cccc(/C=N/Nc2ncnc3ccccc23)c1 returned aDG glyco up 0, NR3A LBD binder 14*, proCasp3 act -34, proCasp7 act -13 and MPTP inh 1.
For CC(C)OCCCNc1ncnc2c1[nH]c1ccccc12 the results were aDG glyco up 5.4*, NR3A LBD binder 0, proCasp3 act 7, proCasp7 act 4 and MPTP inh 24.
Cn1c(=O)c2nc(NCc3ccccc3)sc2n(C)c1=O was read as aDG glyco up 0, NR3A LBD binder -3 and MPTP inh 0.
COc1ccccc1N1CCN(C(=O)c2cc3c(s2)-c2ccccc2OC3)CC1 was read as aDG glyco up 0, NR3A LBD binder -1, proCasp3 act 4, proCasp7 act 6 and MPTP inh 0.
`Fc1ccc(-n2nnc(-c3ncc[nH]3)n2)cc1` gave proCasp3 act -5 and proCasp7 act 1.
`COc1ccc(OC)c2sc(N(CCN(C)C)C(=O)c3ccc4ccccc4c3)nc12` gave aDG glyco up 0, NR3A LBD binder 3, proCasp3 act 2, proCasp7 act -4 and MPTP inh -1.
`O=C(Nc1c(C(=O)N2CCOCC2)cnn1-c1ccccc1)c1ccco1` gave aDG glyco up 0, NR3A LBD binder -2, proCasp3 act 1, proCasp7 act 0 and MPTP inh -1.
`C/C(=N\NC(=O)c1nnn(-c2nonc2N)c1CN(C)c1ccccc1)c1ccccc1O` gave aDG glyco up 0, NR3A LBD binder 14*, proCasp3 act -56, proCasp7 act -71 and MPTP inh 0.
COc1ccc(O)c(/C=N/NC(=O)c2ccc(OCc3cccc(Br)c3)cc2)c1 was read as aDG glyco up 0, NR3A LBD binder 27*, proCasp3 act -7, proCasp7 act -9 and MPTP inh 8.
For CNC(=O)COc1ncnc2sc(C)c(C)c12 the results were aDG glyco up 0, NR3A LBD binder 14*, proCasp3 act -2, proCasp7 act -8 and MPTP inh -2.
CCC(=O)Nc1ccc(/C(C)=N\NC(=O)c2ccc(OC)cc2)cc1 was read as aDG glyco up 0, NR3A LBD binder 19*, proCasp3 act 5, proCasp7 act -1 and MPTP inh -1.
For CC(c1ccco1)N(C(=O)c1ccccc1NS(=O)(=O)c1cc([N+](=O)[O-])ccc1Cl)c1ccccn1 (configuration not stated) the results were aDG glyco up 0, NR3A LBD binder -8, proCasp3 act 1, proCasp7 act -4 and MPTP inh 1.
`O=C(COC(=O)CCc1c[nH]c2ccccc12)Nc1ccc([N+](=O)[O-])cc1` gave aDG glyco up 0, NR3A LBD binder 35*, proCasp3 act 14, proCasp7 act 13 and MPTP inh 1.
For COC(=O)c1ccccc1NC(=O)COC(=O)/C=C/c1cccs1 the results were aDG glyco up 0, NR3A LBD binder 11*, proCasp3 act 14, proCasp7 act 8 and MPTP inh -2.
For CC1(C)C2CCC1(C)C(OC(=O)CC(=O)O)C2 (configuration not stated) the results were NR3A LBD binder 10*, proCasp3 act 2 and proCasp7 act 3.
COc1ccc(Oc2cn[nH]c2-c2ccc(OCC(=O)NN)cc2O)cc1 was read as aDG glyco up 0, NR3A LBD binder 1, proCasp3 act -10, proCasp7 act 6 and MPTP inh 0.
COc1c2ccoc2nc2c(OC)c(OC[C@@H](O)C(C)(C)O)ccc12 was read as aDG glyco up 0, NR3A LBD binder 1, proCasp3 act -1, proCasp7 act 13 and MPTP inh -1.
`CCc1ccc2[nH]c3nc(N/N=C/c4ccc(O)cc4O)nnc3c2c1` gave aDG glyco up 0, NR3A LBD binder 19*, proCasp3 act -2, proCasp7 act 2 and MPTP inh 9.
Cc1cc(C)c2[nH]c(=O)c(CN(CC3CCCO3)C(=S)NCc3ccco3)cc2c1 (configuration not stated) was read as aDG glyco up 0, NR3A LBD binder 2, proCasp3 act -9, proCasp7 act -13 and MPTP inh -7.
Cc1ccccc1OCCCc1c(C)n[nH]c1C was read as aDG glyco up 0, NR3A LBD binder -2, proCasp3 act -7, proCasp7 act 3 and MPTP inh 0.
CC(=O)N/C(=C\c1cccc([N+](=O)[O-])c1)C(=O)NC1CCCCC1 was read as aDG glyco up 0, NR3A LBD binder 11*, proCasp3 act 5, proCasp7 act 1 and MPTP inh 0.
Cc1ccc(S(=O)(=O)C[C@@H]2OC[C@H](CO)N2S(=O)(=O)c2ccc(C)cc2)cc1 was read as aDG glyco up 0 and MPTP inh 9.
For COC(=O)CCC(=O)N1CCC(Oc2cccc(C(=O)NCc3ccccn3)c2)CC1 the results were aDG glyco up 0 and MPTP inh -1.
`CCCCCCCCCCS(=O)(=O)N/N=C/c1ccccc1OC` gave aDG glyco up 0, NR3A LBD binder -6, proCasp3 act -3, proCasp7 act 6 and MPTP inh 20.
`COc1ccccc1NC(=O)Nc1nc(CC(=O)Nc2ccc(F)cc2)cs1` gave aDG glyco up 0, NR3A LBD binder 33*, proCasp3 act 11, proCasp7 act 0 and MPTP inh 3.
For CCOc1cc(NC(=S)Nc2ccccc2)c(OCC)cc1NC(=O)c1ccc(OC)cc1 the results were aDG glyco up 0, NR3A LBD binder -6, proCasp3 act -7, proCasp7 act -4 and MPTP inh -2.
O=C(NCC1CCCO1)c1ccc2c(=O)n(Cc3ccc(Cl)cc3)c(=S)[nH]c2c1 (configuration not stated) was read as aDG glyco up 0, NR3A LBD binder 22*, proCasp3 act 3, proCasp7 act 7 and MPTP inh 3.
Screening CCOC(=O)C(C(=O)N1CCOCC1)C1CCCCC1 (configuration not stated) returned aDG glyco up 0, NR3A LBD binder 0, proCasp3 act 0, proCasp7 act 7 and MPTP inh -1.
Screening COc1cc(C2C3=C(CC(C)(C)CC3=O)Nc3c2c(=O)[nH]c(=O)n3Cc2ccccc2)ccc1O (configuration not stated) returned aDG glyco up 0, NR3A LBD binder -2, proCasp3 act 10, proCasp7 act 13 and MPTP inh -1.
COc1ccc2ccccc2c1/C=N/NC(=O)c1sc(N)c(C#N)c1C was read as aDG glyco up 0, NR3A LBD binder 17*, proCasp3 act 5, proCasp7 act -32 and MPTP inh 2.

From PubChem BioAssay
